Consider two molecules from ChEMBL document CHEMBL1154414, “In vitro and in vivo activities of T-705 against arenavirus and bunyavirus infections” (Antimicrob Agents Chemother, 2007).

For assay [1], the system named is Punta Toro virus. The assay is described as follows: Antiviral activity against Punta Toro virus Adames infected Syrian golden hamster assessed as mean viral titer per 0.1 g of liver at 60 mg/kg, po twice daily administered 4 hrs before viral challenge measured on day 4 of viral infection. The assay is classed as functional.
Assay [2] concerns Punta Toro virus. Kind of assay: Antiviral activity against Punta Toro virus Adames infected Syrian golden hamster assessed as animals with detectable virus level in liver at 15 mg/kg, po twice daily administered 4 hrs before viral challenge measured on day 4 of viral infection. The assay is classed as functional.
Assay [3] deals with Punta Toro virus. Kind of assay: Antiviral activity against 500 PFU Punta Toro virus Adames infected C57BL/6 mouse assessed as animals with detectable virus level in serum at 10 mg/kg, po twice daily administered 24 hrs post viral challenge measured on day 3 of viral infection. Format: functional. An outline of the steps:
(§1)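 T-705 was suspended in 0.4% carboxymethylcellulose and given by oral gavage twice daily. Mice were infected subcutaneously with PTV. Five mice per group (10 placebo) were sacrificed on day 3 or 4. Liver homogenate or serum was serially diluted onto triplicate LLC-MK2 monolayers, and CPE was read at 6–8 days. The detection limit was 2.8 log10 CCID50 per 0.1 g liver or 0.1 ml serum.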

The test system of assay [4] is Punta Toro virus. Kind of assay: Antiviral activity against 50 PFU Punta Toro virus Adames infected C57BL/6 mouse assessed as survival at 10 mg/kg, po twice daily for 5 days administered 24 hrs post viral challenge. Format: functional, organism-based. Set-up: dose 10 mg/kg. A digest of the protocol:
(§2)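 Groups of 15 mice (25–30 placebo) were inoculated subcutaneously with PTV. Drug in 0.4% carboxymethylcellulose was given by oral gavage twice daily.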

In assay [5] the test system is Punta Toro virus. Kind of assay: Antiviral activity against Punta Toro virus Adames infected Syrian golden hamster assessed as mean day of death at 60 mg/kg, po twice daily for 6 days administered 4 hrs before viral challenge. Format: functional.
Assay [6] concerns Rift Valley fever virus. Kind of assay: Antiviral activity against Rift Valley fever virus MP-12 assessed as reduction of 1 log10 unit viral titer yields after 3 to 5 days. Format: functional.
In assay [7] the test system is Sandfly fever Naples virus. The assay is described as follows: Antiviral activity against Sandfly fever Naples virus assessed as reduction of 1 log10 unit viral titer yields after 3 to 5 days. Format: functional.
Assay [8] has as its system Punta Toro virus. The assay is described as follows: Antiviral activity against 500 PFU Punta Toro virus Adames infected C57BL/6 mouse assessed as mean day of death at 100 mg/kg, po twice daily for 5 days administered 4 hrs before viral challenge. The assay is classed as functional. An outline of the steps: as §2
The subject of assay [9] is Punta Toro virus. Kind of assay: Antiviral activity against 500 PFU Punta Toro virus Adames infected C57BL/6 mouse assessed as mean viral titer per 0.1 g of liver at 50 mg/kg, po administered 4 hrs before viral challenge measured on day 4 of viral infection. The assay is classed as functional. A digest of the protocol:
(§3)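 Mice were infected subcutaneously with PTV and dosed by oral gavage twice daily; 5 per group (10 placebo) were killed on day 3 or 4. Liver homogenate or serum was serially diluted onto triplicate LLC-MK2 monolayers, and CPE was read 6–8 days later. 50% endpoints gave log10 CCID50 per 0.1 g liver or 0.1 ml serum. Detection range was 2.8–9.5; undetectable samples were assigned <2.8.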

Assay [10] relates to Punta Toro virus. The assay is described as follows: Antiviral activity against 500 PFU Punta Toro virus Adames infected C57BL/6 mouse assessed as mean viral titer per 0.1 g of liver at 25 mg/kg, po administered 4 hrs before viral challenge measured on day 4 of viral infection. The assay is classed as functional. A digest of the protocol: as §3
Assay [11] deals with Punta Toro virus. The assay is described as follows: Antiviral activity against 500 PFU Punta Toro virus Adames infected C57BL/6 mouse assessed as mean viral titer per 0.1 mL of serum at 100 mg/kg, po twice daily administered 4 hrs before viral challenge measured on day 4 of viral infection. Format: functional. An outline of the steps:
as §3

Assay [12] has as its system Influenza A virus. The assay is described as follows: Antiviral activity against influenza A virus. The assay is classed as functional, organism-based.
In assay [13] the test system is Punta Toro virus. Kind of assay: Antiviral activity against Punta Toro virus Adames infected Syrian golden hamster assessed as mean viral titer per 0.1 mL of serum at 15 mg/kg, po twice daily administered 4 hrs before viral challenge measured on day 4 of viral infection. Format: functional.
Assay [14] has as its system Punta Toro virus. Kind of assay: Antiviral activity against Punta Toro virus Adames infected Syrian golden hamster assessed as animals with detectable virus level in serum at 15 mg/kg, po twice daily administered 4 hrs before viral challenge measured on day 4 of viral infection. The assay is classed as functional.
Assay [15] deals with Punta Toro virus. The assay is described as follows: Antiviral activity against Punta Toro virus Adames infected Syrian golden hamster assessed as survival at 15 mg/kg, po twice daily for 6 days administered 4 hrs before viral challenge. The assay is classed as functional.
The subject of assay [16] is Pichinde virus. Kind of assay: Antiviral activity against Pichinde virus An 4763 infected Syrian golden hamster assessed as mean day of death at 15 mg/kg, po twice daily for 7 days administered 4 hrs before viral-challenge. Format: functional.
Assay [17] has as its system Pichinde virus. Kind of assay: Antiviral activity against Pichinde virus An 4763 infected Syrian golden hamster assessed as mean viral titer per 0.1 g of liver at 60 mg/kg, po twice daily for 7 days administered 4 hrs before viral-challenge measured on day 7 of viral infection. The assay is classed as functional.
Assay [18] has as its system Pichinde virus. The assay is described as follows: Antiviral activity against Pichinde virus An 4763 infected Syrian golden hamster assessed as animals with detectable virus level in liver at 60 mg/kg, po twice daily for 7 days administered 4 hrs before viral-challenge measured on day 7 of viral infection. The assay is classed as functional.
Assay [19] relates to Pichinde virus. Kind of assay: Antiviral activity against Pichinde virus An 4763 infected Syrian golden hamster assessed as animals with detectable virus level in serum at 60 mg/kg, po twice daily for 7 days administered 4 hrs before viral-challenge measured on day 7 of viral infection. Format: functional.
Assay [20] relates to Pichinde virus. The assay is described as follows: Antiviral activity against Pichinde virus An 4763 infected Syrian golden hamster assessed as mean serum ALT levels at 60 mg/kg, po twice daily for 7 days administered 4 hrs before viral-challenge measured on day 7 of viral infection. The assay is classed as functional.
The test system of assay [21] is Pichinde virus. The assay is described as follows: Antiviral activity against Pichinde virus An 4763 infected Syrian golden hamster assessed as mean serum ALT levels at 30 mg/kg, po twice daily for 7 days administered 4 hrs before viral-challenge measured on day 7 of viral infection. The assay is classed as functional.
Assay [22] relates to Punta Toro virus. The assay is described as follows: Antiviral activity against 500 PFU Punta Toro virus Adames infected C57BL/6 mouse assessed as animals with detectable virus level in serum at 100 mg/kg, po twice daily administered 4 hrs before viral challenge measured on day 4 of viral infection. Format: functional. A digest of the protocol:
as §1

The test system of assay [23] is Punta Toro virus. Kind of assay: Antiviral activity against 500 PFU Punta Toro virus Adames infected C57BL/6 mouse assessed as animals with detectable virus level in serum at 25 mg/kg, po twice daily administered 4 hrs before viral challenge measured on day 4 of viral infection. The assay is classed as functional. An outline of the steps:
as §1

For assay [24], the system named is Punta Toro virus. Kind of assay: Antiviral activity against 500 PFU Punta Toro virus Adames infected C57BL/6 mouse assessed as mean serum ALT levels at 50 mg/kg, po twice daily administered 4 hrs before viral challenge measured on day 4 of viral infection. The assay is classed as functional. A digest of the protocol: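 C57BL/6 mice received subcutaneous PTV, then oral gavage twice daily for 5–7 days. T-705 was given in 0.4% CMC and ribavirin in saline. Five mice per group (10 placebo) were killed on day 3 or 4, and serum was collected. ALT activity was measured by kinetic assay. Three sham-infected mice set baselines.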

In assay [25] the test system is Punta Toro virus. The assay is described as follows: Antiviral activity against 500 PFU Punta Toro virus Adames infected C57BL/6 mouse assessed as mean day of death at 10 mg/kg, po twice daily for 5 days administered 4 hrs before viral challenge. The assay is classed as functional. A digest of the protocol: as §2
In assay [26] the test system is Punta Toro virus. The assay is described as follows: Antiviral activity against 500 PFU Punta Toro virus Adames infected C57BL/6 mouse assessed as animals with detectable virus level in liver at 10 mg/kg, po twice daily administered 4 hrs before viral challenge measured on day 3 of viral infection. The assay is classed as functional. A digest of the protocol: as §1

The subject of assay [27] is Pichinde virus. Kind of assay: Antiviral activity against Pichinde virus An 4763 infected Syrian golden hamster assessed as inhibition of liver damage at 50 mg/kg, po twice daily for 7 days administered 72 hrs post viral-challenge measured on day 7 of viral infection. The assay is classed as functional, organism-based. The arrangement: dose 50 mg/kg.
The test system of assay [28] is Pichinde virus. The assay is described as follows: Antiviral activity against Pichinde virus An 4763 infected Syrian golden hamster assessed as survival at 50 mg/kg, po twice daily for 7 days administered 24 hrs post viral-challenge. The assay is classed as functional, organism-based. Set-up: dose 50 mg/kg.

The source made the active and inactive calls. No cut-off for these calls is given here.

On to `NC(=O)c1nc(F)cnc1O` [FAVIPIRAVIR], for which the log10CCID50 in [1] was <3.4; in [9], <2.8; in assay [10] it was <2.8; in assay [11], <2.8; in [13], <4.1; in [17] it was <2.8. Moreover, the Activity in [2] is 100%; in [3], 100%; in assay [5], 6 days; in [8], >21 days; in assay [14], 100%; in [16], 11.1 days. For the same molecule, the Activity was 0% in assay [18]; 0% in assay [19]; 23 IU/L in [20]; 378 IU/L in [21]; 0% in assay [22]; 20% in assay [23]. In addition, the Activity came out at 41 IU/L in [24], 5 days in assay [25] and 0% in assay [26]. In addition, the outcome in [4] was inactive. The EC90 stood at 6000 nM in assay [6] and 3000 nM in assay [7]. In assay [12], this molecule registered an EC50 of 83 nM. In addition, the survival at 15 mg/kg in assay [15] was 50%.
For the molecule `NC(=O)c1ncn([C@@H]2O[C@H](CO)[C@@H](O)[C@H]2O)n1` [RIBAVIRIN], the result in assay [27] and in assay [28] was Active.

By EC90 is commonly meant the concentration needed for an effect of 90%. The EC50 is the concentration that produces a half-maximal response.
